Reference: PubChem BioAssay
Results filed as inconclusive are left out.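 Rule for the calls, unless noted: active = viability at or below 27.92% in each of two runs, the all-compound median minus 4 SD; inconclusive = no clear call, values can overlap the other calls; inactive = the rest.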

Experiments:
[1] = S. cerevisiae growth inhibition in permissive medium (OD615), pilot counter-assay for S. cerevisiae lifespan shortening project, permissive growth control (AID 705;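 active = growth inhibition above 25% in both replicates, a cutoff set 3 SD above the mean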); details: OD615, 24 h, at 10 µM, stronger effect = higher value
How it was run: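 assay system = Saccharomyces cerevisiae strain carrying genetically modified DeaD replicative-lifespan system | technique = absorbance (optical density) at 615 nm | buffer or medium = permissive raffinose/galactose medium | timing = cells pre-grown 4 h, then 24 h compound exposure, 30 °C humidified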

[2] = S. cerevisiae growth inhibition in restrictive medium, OD615, pilot screen, restrictive growth control, yeast lifespan reduction project (AID 706;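 active = growth inhibition above a set limit, 3 SD over mean compound inhibition, in both replicates, cut at about 43% in these data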;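 note: modified DeaD lifespan yeast strain shifted to restrictive glucose medium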); details: OD615, 48 h, at 10 µM, stronger effect = higher value
How it was run: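 System: modified S. cerevisiae. Buffer or medium: CSMM-D glucose medium. Incubation: 4 h pre-growth plus 48 h compound exposure, 30 °C. Detection: absorbance (optical density) measured at 615 nm.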

[3] = doxorubicin toxicity protection in MRP-1 cells – H69AR cells, CellTiter-Glo, duplicate, MRP-1 activator project, pilot screen (AID 807;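 active = viability increase at or above a cutoff of the median across tested compounds plus 3 SD, cut at about 8.5% in these data, passing the limit was not always enough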;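 note: compound pretreatment 18-22 h then 72 h combined with doxorubicin; 0% = doxorubicin alone and 100% = vehicle without doxorubicin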); details: H69AR viability with doxorubicin, CellTiter-Glo luminescence; at 10 µM; stronger effect = higher value
[4] = viability of PTEN-null HCT116 cells – cell-based, HCT116 clonal line, CellTiter-Glo, pilot screen (AID 824); details: HCT116 PTEN-deleted viability, 60 h, at 10 µM, stronger effect = lower value;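 note: 0% = 20 µM Hyamine control and 100% = vehicle cell control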
[5] = RAM pathway blockade in budding yeast – dse1pr::URA3 reporter, 5-FOA selection, pilot screen (AID 869;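 active = inhibition over a set limit, the all-compound mean plus 3 SD, in both replicate runs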;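 note: 0% = DMSO wells with no growth and 100% = 10 µM 1-NA-PP1 with full growth; RAM network block rescues cells from 5-FOA so hits raise OD615 growth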); details: S. cerevisiae dse1pr::URA3 5-FOA growth, OD615, 2 d; at 10 µM; stronger effect = higher value; strain carries analog-sensitive mutant Cbk1 kinase
[6] = RAM signaling pathway blockade in yeast – S. cerevisiae, Pdr1DBD-CYC8 efflux-inhibited sensitized strain, primary screen (AID 1298;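 active = RAM network inhibition above 8.4% in each of two replicates, 3 SD over the compound average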;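 note: 0% = DMSO untreated cells without growth and 100% = 10 µM 1-NA-PP1 full growth; higher means more yeast growth rescued from 5-FOA killing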); details: S. cerevisiae cbk1-as DSE1-URA3 strain, 5-FOA growth OD615, 2 d; at 50 µM; stronger effect = higher value

CCCCC1CC(CSc2ncn[nH]2)OC1=O (stereo not given)
inactive: growth inhibition [1] -11.3% | growth inhibition [2] -7.68% | viability increase [3] 1.38% | viability [4] 98% | inhibition [5] 1.21% | RAM network inhibition [6] 0.01%

CCOc1ccc(-n2c(SCC(=O)Nc3cc(C)on3)nc3c([nH]c4ccccc43)c2=O)cc1
inactive: growth inhibition [1] -16.7% | growth inhibition [2] -15.4% | viability increase [3] -6.08% | viability [4] 55.3% | inhibition [5] 0.94% | RAM network inhibition [6] 5.59%

O=C(CN1C(=O)c2ccccc2S1(=O)=O)N1CCN(c2ccccc2F)CC1
inactive: growth inhibition [1] 0.11% | growth inhibition [2] 5.53% | viability increase [3] -3.37% | viability [4] 101% | inhibition [5] 2.07% | RAM network inhibition [6] 2.92%

O=C(c1ccco1)N1CCCC(c2nc(-c3ccc(S(=O)(=O)NCc4ccccc4)cc3)no2)C1 (stereo not given)
inactive: growth inhibition [1] -8.47% | growth inhibition [2] -27.3% | viability increase [3] -2.74% | viability [4] 47.4% | inhibition [5] 1.58% | RAM network inhibition [6] 3.3%

CCOC(=O)N1CCN(C(=O)C(CC(C)C)NC(=O)C2CCCCC2)CC1 (stereo not given)
inactive: growth inhibition [1] -11.7% | growth inhibition [2] -4.5% | viability increase [3] -2.13% | viability [4] 101% | inhibition [5] 0.455% | RAM network inhibition [6] 1.59%

CCSc1nc2ccccc2n1CC(=O)N1CCOCC1
inactive: growth inhibition [1] -4.23% | growth inhibition [2] 1.08% | viability increase [3] -3.2% | viability [4] 92.4% | inhibition [5] 0.915% | RAM network inhibition [6] 0.98%

CC(C)Cn1c(SCC(=O)NC2CCCc3ccccc32)nc(O)cc1=O (stereo not given)
inactive: growth inhibition [1] -3.38% | growth inhibition [2] 9.89% | viability increase [3] -2.62% | viability [4] 97.9% | inhibition [5] 1% | RAM network inhibition [6] 2.76%

COc1cc2c(C(=O)N3CCN(Cc4ccc5c(c4)OCO5)CC3)cn(C)c(=O)c2cc1OC
inactive: growth inhibition [1] -8.34% | growth inhibition [2] -4.51% | viability increase [3] -6.92% | viability [4] 95.6% | inhibition [5] 0.85% | RAM network inhibition [6] 1.29%

Cc1ccc(S(=O)(=O)c2cccc(S(=O)(=O)N3CCCC3)c2)cc1S(=O)(=O)N1CCCC1
inactive: growth inhibition [1] -2.43% | growth inhibition [2] -5.35% | viability increase [3] -3.64% | viability [4] 44.4% | inhibition [5] 1.4% | RAM network inhibition [6] 2.38%

CC1(C)CC(=O)C(C=NC2CC(C)(C)NC(C)(C)C2)=C(O)C1
inactive: growth inhibition [1] -1.6% | growth inhibition [2] -7.89% | viability increase [3] 0.22% | viability [4] 95.5% | inhibition [5] 1.82% | RAM network inhibition [6] 4.6%

Cc1ccc2nc(NC(=O)c3cccs3)sc2c1
inactive: growth inhibition [1] -2.67% | growth inhibition [2] 10.6% | viability increase [3] -4.54% | viability [4] 69.2% | inhibition [5] 1.29% | RAM network inhibition [6] 4.15%

CC(C)(Oc1ccc(Cl)cc1)C(=O)Nc1ncccn1
inactive: growth inhibition [1] -5.31% | growth inhibition [2] -3.56% | viability increase [3] -2.32% | viability [4] 101% | inhibition [5] 1.61% | RAM network inhibition [6] 2.05%

O=C1N=C(c2ccccc2)C(c2ccccc2)N1 (stereo not given)
inactive: growth inhibition [1] -9.57% | growth inhibition [2] 0.595% | viability increase [3] -3.35% | viability [4] 90.8% | inhibition [5] 1.23% | RAM network inhibition [6] 1.06%

CCOc1ccccc1NC(=O)CSc1ccccc1
inactive: growth inhibition [1] -17.2% | growth inhibition [2] -2.58% | viability increase [3] -2.94% | viability [4] 85.8% | inhibition [5] 0.255% | RAM network inhibition [6] 2.06%

Cc1ccc(N(CC(=O)Nc2ccc(S(=O)(=O)N3CCOCC3)cc2)S(C)(=O)=O)cc1C
inactive: growth inhibition [1] -6.29% | growth inhibition [2] -5.42% | viability increase [3] -4.96% | viability [4] 84.2% | inhibition [5] 0.84% | RAM network inhibition [6] 2.67%

Cn1c(=O)oc2cc(S(=O)(=O)N3CCCC(C(=O)NCc4ccc5c(c4)OCO5)C3)ccc21 (stereo not given)
inactive: growth inhibition [1] -7.5% | growth inhibition [2] 6.97% | viability increase [3] -7.5% | viability [4] 36.4% | inhibition [5] 3.25% | RAM network inhibition [6] 8.39%

C(=C\CSc1nnnn1-c1ccccc1)/CSc1nnnn1-c1ccccc1
inactive: growth inhibition [1] -9.57% | growth inhibition [2] -3.65% | viability increase [3] -1.58% | viability [4] 87.6% | inhibition [5] 3.83% | RAM network inhibition [6] 10%

COc1ccc(CCNC(=O)CN(c2ccc(OC)c(OC)c2)S(C)(=O)=O)cc1OC
inactive: growth inhibition [1] -1.96% | growth inhibition [2] -7.65% | viability increase [3] 0.32% | viability [4] 106% | inhibition [5] 0.98% | RAM network inhibition [6] 1.49%

O=C(CCCSc1nc2ccccc2s1)NCc1ccco1
inactive: growth inhibition [1] 1.82% | growth inhibition [2] -1.56% | viability increase [3] -2.85% | viability [4] 86.3% | inhibition [5] 1.28% | RAM network inhibition [6] -0.82%

CC1=CCC(C(=O)O)C(C(=O)O)C1 (stereo not given)
inactive: growth inhibition [1] -2.08% | growth inhibition [2] -10.3% | viability increase [3] -2.04% | viability [4] 95.7% | inhibition [5] 1.69% | RAM network inhibition [6] 1.34%

CCN(CC)C(=O)CSc1nsc(SCC(=O)N(CC)CC)c1C#N
inactive: growth inhibition [1] -9.3% | growth inhibition [2] 6.27% | viability increase [3] -2.27% | viability [4] 95.3% | inhibition [5] 1.22% | RAM network inhibition [6] 6.13%

Cc1cc(C(=O)NC(C)c2ccncc2)no1 (stereo not given)
inactive: growth inhibition [1] -12.9% | growth inhibition [2] 8.19% | viability increase [3] -2.15% | viability [4] 90.3% | inhibition [5] 1.55% | RAM network inhibition [6] 0.72%

CCc1cccc(C)c1NC(=O)CCCC(=O)O
inactive: growth inhibition [1] -0.24% | growth inhibition [2] -1.56% | viability increase [3] -1.29% | viability [4] 102% | inhibition [5] 0.44% | RAM network inhibition [6] -0.21%

O=S(=O)(Cc1ccccc1)N1CCc2ccccc2C1
inactive: growth inhibition [1] 2.65% | growth inhibition [2] -4.61% | viability increase [3] -0.66% | viability [4] 95.8% | inhibition [5] 3.92% | RAM network inhibition [6] 6.16%

CCOC(=O)N1CCc2c(sc(NC(=O)c3ccc(Cl)s3)c2C(N)=O)C1
inactive: growth inhibition [1] -0.755% | growth inhibition [2] 5.5% | viability increase [3] -2.73% | viability [4] 40% | inhibition [5] 0.53% | RAM network inhibition [6] -0.87%

CCC(C)(C(=O)NC1CCCC1)N(C(=O)CNC(C)=O)c1ccccc1 (stereo not given)
inactive: growth inhibition [1] -11.6% | growth inhibition [2] -1.64% | viability increase [3] -1.96% | viability [4] 98.3% | inhibition [5] 3.23% | RAM network inhibition [6] 3.45%

C=CCn1c(SC(CCO)C(=O)NCc2ccco2)nc2sc3c(c2c1=O)CCC3 (stereo not given)
inactive: growth inhibition [1] -8.84% | growth inhibition [2] 0.375% | viability increase [3] -5.67% | viability [4] 84.7% | inhibition [5] 1.2% | RAM network inhibition [6] 5.12%

Cc1onc(-c2ccccc2)c1C(=O)Nc1ccc2c(C)cc(=O)oc2c1
inactive: growth inhibition [1] -3.97% | growth inhibition [2] -0.655% | viability increase [3] -2.9% | viability [4] 103% | inhibition [5] 3.31% | RAM network inhibition [6] 2.2%

COC(=O)C1=C(C)NC2=C(C(=O)CC(c3cccs3)C2)C1c1ccsc1 (stereo not given)
inactive: growth inhibition [1] -7.01% | growth inhibition [2] 2.53% | viability increase [3] -6.75% | viability [4] 40.1% | inhibition [5] 1.25% | RAM network inhibition [6] 4.86%

O=C(Nc1cccc(F)c1)Nc1ccccn1
inactive: growth inhibition [1] -10.9% | growth inhibition [2] -7.43% | viability increase [3] -3.54% | viability [4] 88.1% | inhibition [5] 0.385% | RAM network inhibition [6] -0.16%

O=C(NCc1ccco1)c1ccc(CN2CCOCC2)cc1
inactive: growth inhibition [1] -5.32% | growth inhibition [2] 1.69% | viability increase [3] -3.13% | viability [4] 105% | inhibition [5] 2.41% | RAM network inhibition [6] 2.2%

Cc1c(C(=O)NCc2ccccc2)oc2ccc(S(=O)(=O)N3CCC4(CC3)OCCO4)cc12
inactive: growth inhibition [1] 5.31% | growth inhibition [2] 2.71% | viability increase [3] -4.5% | viability [4] 66.5% | inhibition [5] 3.6% | RAM network inhibition [6] 2.96%

COc1ccc(Oc2coc3c(CN(C)C)c(O)ccc3c2=O)cc1
inactive: growth inhibition [1] -5.32% | growth inhibition [2] -12.9% | viability increase [3] -7.46% | viability [4] 95.3% | inhibition [5] 0.075% | RAM network inhibition [6] -0.21%

CCOc1ccccc1N(CC(=O)Nc1ccc2c(c1)OCO2)S(C)(=O)=O
inactive: growth inhibition [1] -8.59% | growth inhibition [2] -22.3% | viability increase [3] -0.96% | viability [4] 100% | inhibition [5] 1.7% | RAM network inhibition [6] -0.87%

COc1ccc(S(=O)(=O)C(C#N)c2nc3ccccc3nc2N2CCC(C)CC2)cc1 (stereo not given)
inactive: growth inhibition [1] -12.1% | growth inhibition [2] -14.1% | viability increase [3] -4.72% | viability [4] 87.9% | inhibition [5] 3.85% | RAM network inhibition [6] 8.8%

CCNC(=O)CN(C1CCCCC1)S(=O)(=O)c1ccc(F)cc1
inactive: growth inhibition [1] -8.23% | growth inhibition [2] -2.66% | viability increase [3] -2.01% | viability [4] 91% | inhibition [5] 3.43% | RAM network inhibition [6] -0.15%

O=C(O)CNS(=O)(=O)c1ccc(F)cc1
inactive: growth inhibition [1] -6.07% | growth inhibition [2] -7.54% | viability increase [3] -0.77% | viability [4] 94.4% | inhibition [5] 2.21% | RAM network inhibition [6] 0.32%

Cc1noc(C)c1C(=O)NCCCc1ccccc1
inactive: growth inhibition [1] -4.23% | growth inhibition [2] -7.88% | viability increase [3] -1.07% | viability [4] 103% | inhibition [5] 0.62% | RAM network inhibition [6] 0.21%

COc1ccc(CCNS(=O)(=O)c2ccc3c(c2)OCCO3)cc1OC
inactive: growth inhibition [1] -9.32% | growth inhibition [2] -3.31% | viability increase [3] -1.53% | viability [4] 89.9% | inhibition [5] 3.12% | RAM network inhibition [6] 1.02%

CCC(=O)N1CCc2cc(Br)cc(S(=O)(=O)NCc3ccco3)c21
inactive: growth inhibition [1] -4% | growth inhibition [2] -12.8% | viability increase [3] -5.07% | viability [4] 96.8% | inhibition [5] 1.7% | RAM network inhibition [6] 1.85%
